One may read the GI50 as the concentration giving 50% growth inhibition.

For eleven compounds, GI50 and Activity results are on record in ChEMBL document CHEMBL1156563, “Synthesis and antiproliferative evaluation of amide-containing flavone and isoflavone derivatives” (Bioorg Med Chem, 2008).

One experiment deals with NCI-H661. The experiment in a line: Antiproliferative activity against human NCI-H661 cells after 72 hrs by MTT assay. The format is functional. Particulars: NCI-H661, 72 h. A digest of the protocol: (§1)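 Cells were exposed to a range of concentrations for 72 h. Compounds came from 20 mM stocks in 100% DMSO. Cells were then given MEM with 0.4 mg/mL MTT for 2 h, and formazan was read at 570 nm. GI50 was taken from percentage conversion relative to mock-treated controls and reported as mean SD of three independent experiments.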
On the technique in general: Tetrazolium assays rely on reduction of a dye to a coloured formazan, in cell work by metabolically active cells.

The next experiment relates to MT2. The experiment in a line: Antiproliferative activity against human MT2 cells after 72 hrs by MTT assay. The experiment is classed as functional. Particulars: MT2, 72 h. The method in brief: as §1
The nature of experiment [1]: Antiproliferative activity against human NPC-TW01 cells after 72 hrs by MTT assay. Particulars: NPC-TW01, 72 h. The format is functional. A digest of the protocol: as §1
Experiment [2] is described as follows: Cell cycle arrest in human NPC-TW01 cells assessed as accumulation at S phase at 48.0 uM after 72 hrs by flow cytometry. The format is functional, cell-based. A digest of the protocol: (§2)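 Exponentially growing cells were treated for 72 h. Controls received complete medium with 0.5% DMSO for 72 h. Cells were fixed, incubated with RNase and stained. DNA content was measured on a FACScan flow cytometer, and the percentage of cells in each cell-cycle phase was determined.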
(In general: In flow cytometry, cells or beads pass a laser one at a time.)

Experiment [3] is described as follows: Cell cycle arrest in human NPC-TW01 cells assessed as accumulation at G2/M phase at 48.0 uM after 72 hrs by flow cytometry. The experiment is classed as functional, cell-based. The method in brief: as §2
Experiment [4] is described as follows: Cell cycle arrest in human NPC-TW01 cells assessed as accumulation at G0/G1 phase at 48.0 uM after 72 hrs by flow cytometry. The experiment is classed as functional, cell-based. A digest of the protocol: as §2
Experiment [5] in a line: Cell cycle arrest in human NPC-TW01 cells assessed as accumulation at sub-G1 phase at 48.0 uM after 72 hrs by flow cytometry. The experiment is classed as functional, cell-based. The method in brief:
as §2

Some results are limits rather than exact numbers.

`O=C(COc1ccc2oc(-c3ccccc3)cc(=O)c2c1)Nc1ccccc1`: the 50% growth inhibitory concentration (GI50) with NCI-H661 is 5.6 µM; in the experiment on MT2, 1.43 µM; in experiment [1] it was 1.26 µM.
Turning to `COc1ccc(/C(COc2ccc3oc(-c4ccccc4)cc(=O)c3c2)=N/O)cc1`, the Activity in experiment [2] was determined as 27.5%; in experiment [3] it was 70.8%; in experiment [4] it was 0.5%; in experiment [5], 1.2%.
On to `O=C(COc1ccc2oc(-c3ccccc3)cc(=O)c2c1)Nc1ccc2ccccc2c1`, for which the GI50 with NCI-H661 is 6.71 µM; in the experiment on MT2, over 10 µM; in experiment [1] it was 6.75 µM.
The like results for `O=C(COc1c(-c2ccccc2)oc2ccccc2c1=O)Nc1ccccc1` were, in that order, over 10 µM, 6.72 µM and over 10 µM.
For `O=C(COc1c(-c2ccccc2)oc2ccccc2c1=O)Nc1ccc(F)cc1` the same measures were over 10 µM, over 10 µM and 9.5 µM.
For `O=C(COc1ccc2c(=O)c(-c3ccccc3)coc2c1)Nc1ccc(F)cc1` the same measures were over 10 µM, 2.5 µM and 0.55 µM.
On to `O=C(COc1ccc2c(=O)cc(-c3ccccc3)oc2c1)Nc1ccccc1`, for which the concentration for 50% growth inhibition (GI50) (in the experiment on NCI-H661; in the experiment on MT2; in experiment [1]) was over 10 µM in each case.
For `O=C(COc1ccc2c(=O)cc(-c3ccccc3)oc2c1)Nc1ccc(-c2ccccc2)cc1`, the figures for the GI50 (with NCI-H661; in the experiment on MT2; in experiment [1]) were 1.28 µM, 2.48 µM and 1.61 µM, respectively.
The like results for `O=C(COc1ccc2c(=O)c(-c3ccccc3)coc2c1)Nc1ccc2ccccc2c1` were, in that order, over 10 µM, 7.68 µM and 1.37 µM.
For `O=C(COc1c(-c2ccccc2)oc2ccccc2c1=O)Nc1ccc(-c2ccccc2)cc1` the same measures were over 10 µM, over 10 µM and over 10 µM.
For `COc1ccc(NC(=O)COc2c(-c3ccccc3)oc3ccccc3c2=O)cc1` the same measures were 6.74 µM, over 10 µM and 5.48 µM.
